Measurements published in ChEMBL document CHEMBL2331224 (J Med Chem, 2013).

Legend:
[1] = biological target: T1, Retinoic acid receptor RXR-alpha (Homo sapiens) (UniProt P19793); assay: Transactivation of RXRalpha (unknown origin) expressed in COS1 cells at 0.1 uM after 18 hrs by luciferase reporter gene assay relative to bexarotene; assay type: cell-based; conditions: COS-1
T1 sequence (whole entry): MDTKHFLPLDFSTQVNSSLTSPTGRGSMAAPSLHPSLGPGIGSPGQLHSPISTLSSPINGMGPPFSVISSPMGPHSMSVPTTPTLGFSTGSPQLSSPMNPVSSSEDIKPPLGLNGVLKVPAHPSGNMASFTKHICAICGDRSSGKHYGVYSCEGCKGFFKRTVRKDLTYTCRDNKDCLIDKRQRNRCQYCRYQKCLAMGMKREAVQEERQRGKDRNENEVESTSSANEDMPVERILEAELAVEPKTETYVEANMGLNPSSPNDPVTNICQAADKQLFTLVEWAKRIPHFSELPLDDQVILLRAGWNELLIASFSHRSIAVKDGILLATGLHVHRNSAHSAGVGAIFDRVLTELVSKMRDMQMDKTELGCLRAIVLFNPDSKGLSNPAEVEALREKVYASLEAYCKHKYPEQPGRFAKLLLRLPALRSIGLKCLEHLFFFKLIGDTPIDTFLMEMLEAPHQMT
Procedure, shortened: (§1)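 COS-1 cells in DMEM with 10% FBS at 37 °C, 5% CO2, transfected with RXRα, an RXR-response-element luciferase reporter and a SEAP background vector. Cells were seeded at about 2.0 × 10⁴ per well with compound (DMSO below 1%) for 18 h. Luciferase was normalized to SEAP and expressed relative to 1 μM reference RXR full agonist as 100%. EC50 came from full dose-response curves. Triplicates, at least three experiments.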

[2] = biological target: T1, Retinoic acid receptor RXR-alpha (Homo sapiens); assay: Transactivation of RXRalpha (unknown origin) expressed in COS1 cells at 1 uM after 18 hrs by luciferase reporter gene assay relative to bexarotene; assay type: cell-based; conditions: COS-1; procedure, shortened: as §1
[3] = biological target: T1, Retinoic acid receptor RXR-alpha (Homo sapiens); assay: Transactivation of RXRalpha (unknown origin) expressed in COS1 cells at 10 uM after 18 hrs by luciferase reporter gene assay relative to bexarotene; assay type: cell-based; conditions: COS-1; procedure, shortened: as §1
Mus musculus [4] = assay: Toxicity against KKAy mouse assessed as creatinine level at 10 mg/kg/day, po for 14 days (reference value: 0.2 mg/dl); assay type: organism-based; parameters: route oral; conditions: in vivo, 336 h
Mus musculus [5] = assay: Toxicity against KKAy mouse assessed as total cholesterol level at 10 mg/kg/day, po for 14 days (reference value: 153.2 +/- 11.1 mg/dL); assay type: organism-based; parameters: route oral; conditions: in vivo, 336 h
Mus musculus [6] = assay: Toxicity against KKAy mouse assessed as plasma triglyceride level at 10 mg/kg/day, po for 14 days (reference value: 122.4 +/- 11.0 mg/dL); assay type: organism-based; parameters: route oral; conditions: in vivo, 336 h
Mus musculus [7] = assay: Toxicity against KKAy mouse assessed as blood urea nitrogen level at 10 mg/kg/day, po for 14 days (reference value: 21.9 +/- 1.1 mg/dL); assay type: organism-based; parameters: route oral; conditions: in vivo, 336 h
Mus musculus [8] = assay: Toxicity against KKAy mouse assessed as plasma ALP level at 10 mg/kg/day, po for 14 days (reference value: 358.2 +/- 43.1 IU); assay type: organism-based; parameters: route oral; conditions: in vivo, 336 h
Mus musculus [9] = assay: Toxicity against KKAy mouse assessed as plasma gammaGTP level at 10 mg/kg/day, po for 14 days (reference value: 5.8 +/- 0.6 IU); assay type: organism-based; parameters: route oral; conditions: in vivo, 336 h
Mus musculus [10] = assay: Toxicity against KKAy mouse assessed as plasma ALT level at 10 mg/kg/day, po for 14 days (reference value: 17.6 +/- 0.9 IU); assay type: organism-based; parameters: route oral; conditions: in vivo, 336 h
Mus musculus [11] = assay: Toxicity against KKAy mouse assessed as plasma AST level at 10 mg/kg/day, po for 14 days (reference value: 49.6 +/- 2.3 IU); assay type: organism-based; parameters: route oral; conditions: in vivo, 336 h
Mus musculus [12] = assay: Toxicity in ICR mouse assessed as change in renal function parameters at 30 mg/kg/day, po for 7 days; assay type: organism-based; parameters: route oral; conditions: in vivo, 168 h
Procedure, shortened: (§2)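 Male ICR mice, 6−7 weeks old, four per cage, grouped by body weight. Oral 30 mg/kg or vehicle (1% ethanol/0.5% CMC in water, 10 mL/kg) once daily for 7 days, body weight recorded daily. After overnight fasting, mice were weighed under ether, and liver was removed and weighed. Serum was analysed on a dry-chemistry analyser for TG, TCHO, ALP, CRE, BUN and other markers. n = 7−23, ANOVA.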

Mus musculus [13] = assay: Toxicity in ICR mouse assessed as increase in blood triglyceride level at 30 mg/kg/day, po for 7 days; assay type: organism-based; parameters: route oral; conditions: in vivo, 168 h; procedure, shortened: as §2
Mus musculus [14] = assay: Toxicity in ICR mouse assessed as weight gain at 30 mg/kg/day, po for 7 days relative to control; assay type: organism-based; parameters: route oral; conditions: in vivo, 168 h; procedure, shortened: as §2
[15] = biological target: T1, Retinoic acid receptor RXR-alpha (Homo sapiens); assay: Partial agonist activity at RXRalpha (unknown origin) expressed in COS1 cells after 18 hrs by luciferase reporter gene assay relative to bexarotene; assay type: cell-based; conditions: COS-1; procedure, shortened: as §1
[16] = biological target: T2, Retinoic acid receptor RXR-alpha (Homo sapiens, UniProt P19793); assay: Partial agonist activity at RXRalpha (unknown origin) expressed in COS1 cells after 18 hrs by luciferase reporter gene assay; assay type: cell-based, COS-1; procedure, shortened: as §1
T2 sequence (P19793 whole entry): T1 sequence (whole entry)

Efficacy [1] [%] | Efficacy [2] [%] | Efficacy [3] [%] | Emax [15] [%] | EC50 [16] [nM] | SMILES | further results
< 5 | < 5 | 22 |  |  | Cc1cc2c(cc1-n1c(=O)[nH]c3cc(C(=O)O)ccc31)C(C)(C)CCC2(C)C | 
 |  |  |  |  | CCc1ccc(CCOc2ccc(CC3SC(=O)NC3=O)cc2)nc1 (centres undefined) [PIOGLITAZONE] | Activity (Mus musculus [4]): 0.2 mg/dL; Activity (Mus musculus [5]): 147.3 mg/dL; Activity (Mus musculus [6]): 124 mg/dL; Activity (Mus musculus [7]): 22.2 mg/dL; Activity (Mus musculus [8]): 395.7 IU; Activity (Mus musculus [9]): 7.3 IU; Activity (Mus musculus [10]): 21.3 IU; Activity (Mus musculus [11]): 45.3 IU
28 | 70 | 80 | 94 | 367 | Cc1cc2c(cc1-n1c(C)nc3cc(C(=O)O)ccc31)C(C)(C)CCC2(C)C | Activity (Mus musculus [12]): Non-toxic; Activity (Mus musculus [13]): Non-toxic; Activity (Mus musculus [14]): Non-toxic
< 5 | 35 | 96 | 103 | 155 | Cc1cc2c(cc1-n1c(N)nc3cc(C(=O)O)ccc31)C(C)(C)CCC2(C)C | 
< 5 | < 5 | 37 |  |  | Cc1cc2c(cc1-n1c(=S)[nH]c3cc(C(=O)O)ccc31)C(C)(C)CCC2(C)C | 
45 | 67 | 77 | 73 | 83 | Cc1cc2c(cc1-n1ccc3cc(C(=O)O)ccc31)C(C)(C)CCC2(C)C | 
86 | 96 | 98 |  | 3.8 | CCN(c1ccc2c(c1)C(C)(C)CCC2(C)C)c1ccc(C(=O)O)cn1 | Activity (Mus musculus [12]): Non-toxic; Activity (Mus musculus [13]): Non-toxic; Activity (Mus musculus [14]): Non-toxic
< 5 | 52 | 72 | 75 | 633 | Cc1cc2c(cc1-n1cnc3cc(C(=O)O)ccc31)C(C)(C)CCC2(C)C | 
